TRPC4 agonist – activators of mouse TRPC4 channel. Q9QUQ5. HEK293 TRPC4beta/mu-opioid, Fluo4 calcium fluorescence; hits give high values. B-score at 10 µM. actives 0.49% (n = 310,000). AID 2237;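 active means B-score above 5 SD of library B-scores, and initial fluorescence ratio not above library mean plus 5 SD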;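 further: positive B-score marks a calcium rise read as TRPC4 activation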
Target sequence (Q9QUQ5 whole entry, looked up): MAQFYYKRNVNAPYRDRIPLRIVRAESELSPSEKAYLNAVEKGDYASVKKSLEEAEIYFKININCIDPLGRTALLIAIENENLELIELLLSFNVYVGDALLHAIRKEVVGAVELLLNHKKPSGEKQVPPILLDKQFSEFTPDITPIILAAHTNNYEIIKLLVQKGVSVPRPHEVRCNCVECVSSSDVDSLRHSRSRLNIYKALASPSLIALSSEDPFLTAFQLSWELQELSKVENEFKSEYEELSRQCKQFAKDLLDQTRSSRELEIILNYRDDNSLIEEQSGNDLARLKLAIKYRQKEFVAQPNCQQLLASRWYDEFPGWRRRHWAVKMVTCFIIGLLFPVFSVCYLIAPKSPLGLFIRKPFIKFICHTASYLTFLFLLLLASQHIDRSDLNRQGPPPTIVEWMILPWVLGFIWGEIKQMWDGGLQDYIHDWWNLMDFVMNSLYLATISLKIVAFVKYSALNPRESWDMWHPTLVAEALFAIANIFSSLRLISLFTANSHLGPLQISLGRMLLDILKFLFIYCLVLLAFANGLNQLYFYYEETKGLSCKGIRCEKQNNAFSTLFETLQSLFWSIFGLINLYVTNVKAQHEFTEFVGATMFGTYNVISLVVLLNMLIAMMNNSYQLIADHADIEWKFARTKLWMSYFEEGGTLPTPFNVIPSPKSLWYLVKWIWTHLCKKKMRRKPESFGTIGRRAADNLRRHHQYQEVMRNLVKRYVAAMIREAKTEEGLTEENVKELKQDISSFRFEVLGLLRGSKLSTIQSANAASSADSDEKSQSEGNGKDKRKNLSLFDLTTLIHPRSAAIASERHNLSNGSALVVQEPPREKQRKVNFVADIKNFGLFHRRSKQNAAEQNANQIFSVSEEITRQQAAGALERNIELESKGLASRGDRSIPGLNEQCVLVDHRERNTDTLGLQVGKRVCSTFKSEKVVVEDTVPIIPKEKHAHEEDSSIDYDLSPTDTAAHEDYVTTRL
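System – HEK293 cells stably co-expressing mouse TRPC4beta and mu-opioid receptor · Signal – Fluo4 calcium-sensitive dye fluorescence, kinetic, 1 Hz baseline · Benchmarks – buffer (low) and maximal DAMGO (high) · Read-out – B score of integrated fluorescence ratio per well · Incubation – dye loading 45 min room temperature, 110 s kinetic read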
TRPC4 PAM – allosterically enhances the mouse TRPC4 cation channel | HEK293 TRPC4beta/mu-opioid, DAMGO EC20, Fluo-4 Ca2+ flux; hits give high values | B-score at 10 µM | actives 0.42% (n = 310,000) | AID 2227;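 active means B-score of calcium response area above 5 SD of library B-scores, with initial fluorescence ratio within 5 SD of library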;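 further: B-score of integrated fluorescence ratio over time as area under calcium response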
TRPC4 block – inhibitors of mouse TRPC4 channel; HEK293 TRPC4beta/mu-opioid, DAMGO-evoked Fluo4 calcium flux; hits give low values; Q9QUQ5; actives 0.39% (n = 300,000); B-score at 10 µM;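 active means B-score over 3 SD under the library average, no early fluorescence shift, positive overall ratio signal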
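Material: HEK293 cells with stable TRPC4beta plus mu-opioid receptor expression / Probe or stimulus: DAMGO in two steps, submaximal then maximal / Compound: single concentration per test compound / Technique: kinetic Fluo4 fluorescence imaging of calcium influx / Read-out: per-well B score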
TRPC6 activator – mouse TRPC6 channel activation. HEK293-TRPC6 membrane potential dye fluorescence; hits give high values. actives 0.13% (n = 310,000). B-score at 10 µM. Q61143. AID 2550;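 active means B-score of the integrated fluorescence ratio above library mean plus 3 SD, and starting fluorescence ratio within library mean plus 5 SD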;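 further: higher score means more depolarization so channel activation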
DSG3 Ab inh – human desmoglein-3 autoantibody binding inhibition. AID 588358. binding (percent of control), % at 10 µM. actives 0.48% (n = 310,000). DSG3-coupled beads, scFv-anti-DSG3-GFP binding, flow cytometry; hits give low values;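 active means binding more than 3 SD below its plate's average and above zero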;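 further: hits lower antibody fragment binding to DSG3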
TRPC6 inhibitor – mouse TRPC6 channel inhibition | Q61143 | HEK293-TRPC6, membrane potential dye, ACh-evoked depolarization; hits give low values | B-score at 10 µM | actives 1.1% (n = 310,000) | AID 2553;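 active means B-score under library mean minus 3 SD, initial fluorescence not abnormally high, positive integrated signal ratio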;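 further: B-score derived from integrated fluorescence ratio over the kinetic read; more negative B-score means stronger inhibition of depolarization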
Active calls of the source: *; i = inactive; ? = inconclusive; . = not tested or not shown. Rows were chosen to be rich in hits. Some 2.5% of all compounds tested hit in one or more screens of this group.

SMILES | TRPC4 agonist | TRPC4 PAM | TRPC4 block | TRPC6 activator | DSG3 Ab inh | TRPC6 inhibitor
C/C(=C\C(=O)OCC(=O)NCc1ccccc1)C(=O)OCC(=O)NCc1ccccc1 | i | i | i | i | 76.2* | i
CN(C)S(=O)(=O)c1cccc(COC(=O)c2ccc(Cl)cc2O)c1 | i | 17* | i | i | 104.2 | i
CN(C)Cc1ccccc1Sc1ccc2c(c1)CCCC2 | i | i | i | i | 110.2 | i
Cc1ccccc1C(=O)Nc1cccc(C(=O)N/N=C/c2cc(Cl)cc([N+](=O)[O-])c2O)c1 | i | i | i | i | 84.2 | i
Nc1nnn(CC(=O)N/N=C/c2cccc(Cl)c2)n1 | i | i | i | i | 77.5* | i
O=C(Nc1nccs1)c1ccc(-c2cccc([N+](=O)[O-])c2)o1 | i | i | i | i | 64.5* | i
N#C/C(=C/c1ccc(-c2cc([N+](=O)[O-])ccc2Cl)o1)C(N)=O | i | i | i | i | 75.4* | i
Oc1cccc(-c2nc3ccccc3s2)c1 | i | i | i | i | . | i
CCOC(=O)CSc1nc2c(sc(=S)n2-c2ccccc2OC)c(=O)n1Cc1ccco1 | i | i | -5* | i | 98.9 | -5.69*
CCC(C)NC(=O)c1cc2c(=O)[nH]c3ccc(C)cc3c2s1 (configuration not stated) | i | i | i | i | 111.7 | i
COC(=O)c1ccc(C(=S)NCC2(N(C)C)CCCCC2)cc1 | 101* | i | i | i | 104.3 | i
Cc1ccc(C)c(CN2CCC(CNC(=O)Nc3ccc(C)c(C)c3)CC2)c1 | i | 11* | i | i | ? | i
COC(=O)C(Cc1cccc(C)n1)(c1ccccc1)c1ccccc1 | i | i | -7* | i | 91.4 | i
O=C(Cn1nc(C(=O)O)c2ccccc2c1=O)Nc1ccc(Cl)c(S(=O)(=O)N2CCOCC2)c1 | . | . | . | . | 69.5* | .
CCS(=O)(=O)c1ccc(C(=O)Nc2ccccc2OC)c(Cl)c1Cl | i | i | i | i | 104.6 | i
O=C(CSc1n[nH]c(-c2ccco2)n1)Nc1ccccc1Cl | i | i | i | i | 43.0* | i
Cc1c(CCOC(=O)CC23CC4CC(CC(C4)C2)C3)sc[n+]1CC(=O)c1ccccc1 | i | i | -5* | i | 108.8 | i
O=C(COc1ccc(Br)cc1)N1CCN(S(=O)(=O)/C=C/c2ccccc2)CC1 | i | 11* | i | i | 91.9 | i
COCCN(C(=O)c1cc(CN2C(=O)c3ccccc3C2=O)ccc1OC)c1c(N)n(CC(C)C)c(=O)[nH]c1=O | . | . | . | . | 101.7 | .
CCOc1ccccc1N(CC(=O)NC(C)(C)C)C(=O)CCC(=O)Nc1nccs1 | i | i | i | i | 92.4 | i
COc1cccc(/C=N/n2nnnc2N)c1O | i | i | i | i | 99.2 | i
COc1ccccc1CC(Cc1nc2ccccc2[nH]1)c1nc2ccccc2[nH]1 (configuration not stated) | i | i | -6* | i | 106.4 | i
Cc1sc2ncnc(NCC(c3ccco3)N(C)C)c2c1C (configuration not stated) | 188* | i | i | i | . | i
Cc1ccc(C)c(OCCCCn2ccnc2)c1 | 133* | i | i | i | 99.6 | i
CCN1CCN(c2ccc(S(=O)(=O)N3CCOCC3)cc2NC(=O)c2ccccc2SC)CC1 | 175* | i | i | i | 103.3 | i
SMILES | TRPC4 agonist | TRPC4 PAM | TRPC4 block | TRPC6 activator | DSG3 Ab inh | TRPC6 inhibitor
c1ccc(-c2nc3ccccc3[nH]2)nc1 | i | i | i | i | 102.2 | i
CCc1ccc(OCC(=O)c2c(O)c3ccccc3oc2=O)cc1 | i | i | i | i | 49.8* | i
O=C(CCc1ccccc1)NNC(=O)c1ccc(Cl)cc1 | i | i | i | i | 91.8 | i
Cc1cc(S(=O)(=O)N2CCC(N3CCCCC3)CC2)ccc1-n1cnnn1 | i | 33* | i | i | 104.3 | i
CCN(CC)CCN1C(=O)C2C(C(=O)Nc3cc(C)cc(C)c3)C3C=CC2(O3)C1C(=O)NC1CCCCC1 (configuration not stated) | 47* | i | i | i | 113.0 | i
NS(=O)(=O)c1ccc(NC(=O)COC(=O)c2cnccn2)cc1 | i | i | i | i | 121.7 | i
O=C(O)c1ccc(NC(=O)C2(c3ccccc3)CCCC2)cc1 | i | i | i | i | 95.2 | i
O=C(NCCCCCCNC(=O)OCc1ccccc1)OCc1ccccc1 | . | . | . | . | 6.8* | .
CSCCCNC(=O)c1ccc(OC2CCN(CCc3ccccc3)CC2)cc1 | 58* | i | i | i | 98.3 | i
Cc1ccc(C(=O)OCC(=O)NCc2ccc3c(c2)OCO3)o1 | . | . | . | . | 95.6 | .
O=C(CNC(=O)c1ccccc1F)NCCN1C(=O)S/C(=C\c2ccc3c(c2)OCO3)C1=O | . | . | . | . | 95.1 | .
CCOC(=O)c1cnc2c(C)c(Cl)ccc2c1NCCCN1CCOCC1 | i | i | i | i | 117.2 | i
COc1ccc(OC2CCN(S(=O)(=O)c3ccccc3)CC2)cc1 | i | 13* | i | i | 90.8 | i
COc1ccc(CCN2C(=O)CSC2c2ccc(F)cc2)cc1 (configuration not stated) | i | i | i | i | 102.9 | i
CN(C)Cc1ccccc1COc1ccccc1 | i | i | i | i | 117.3 | i
COc1ccc(S(N)(=O)=O)cc1C(=O)NC1CCCc2ccccc21 (configuration not stated) | i | i | i | i | -38.5* | i
Clc1ccccc1N1CCN(Cc2c[nH]c3ccccc23)CC1 | i | i | i | i | 107.2 | i
CS(=O)(=O)Nc1ccc2c(c1)C(=O)OC2 | i | i | i | i | 81.7 | i
CC(=O)N(c1ccc(C)cc1)c1nc(C)cc(C)c1C#N | i | i | i | i | 119.5 | i
